Source: ChEMBL document CHEMBL2202989, “New adamantane phenylalkylamines with σ-receptor binding affinity and anticancer activity, associated with putative antagonism of neuropathic pain” (J Med Chem, 2012)

Assays:
[1] = test system: BXPC-3; assay: Cell cycle arrest in human BxPC3 cells assessed as accumulation at S phase at 0.5 uM after 24 hrs using propidium iodide staining by FACS analysis (reference value: 33 %); format: functional
Outline: (§1)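 Cells were plated 24 h before treatment and exposed for 24 h at final 0.5, 5, 15 and 50 μM in 0.5% DMSO, against vehicle-treated controls. Cells were then trypsinised and fixed in cold ethanol for 3 h at 4 °C. They were stained in a mix of RNase (200 μg/mL) and PI (1 mg/mL) for 45 min at room temperature in the dark. Flow cytometry used 488 nm excitation and 10 000 gated cells. Phase percentages were assigned from DNA content.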

[2] = test system: IGROV-1; assay: Cell cycle arrest in human IGROV1 cells assessed as accumulation at G1 phase at 0.5 uM after 24 hrs using propidium iodide staining by FACS analysis (reference value: 27 %); format: functional; outline: as §1
[3] = test system: HCT-15; assay: Growth inhibition of human HCT15 cells after 48 hrs by SRB assay; format: functional; conditions: HCT-15, 48 h
Outline: (§2)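 Cells grown in RPMI 1640 with 5% heat-inactivated FCS, 2 mM L-glutamine and antibiotics, 37 °C, 5% CO2. Seeded at 3500–30000 cells/well and left 24 h before dosing. DMSO solutions added at 10-fold dilutions from 100 to 0.01 μM for 48 h. Cells TCA-fixed and SRB-stained, absorbance read at 540 nm; GI50 derived against the time-zero plate.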

[4] = test system: Mus musculus; assay: Toxicity in SCID mouse assessed as body weight loss at 40 to 55 mg/kg, ip for 2 to 3 weeks; format: organism-based; set-up: route intraperitoneal; conditions: in vivo
Outline: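 CD-1 (male and female) and SCID mice dosed ip at 40−55 mg/kg in 5% Tween 80 for chronic 2−3 week regimens. Deaths and body weight loss compared with vehicle (Tween 80 or Cremophor) and reference-drug groups. Weight loss, neurological, behavioral and dietary changes recorded as toxicity signs.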

[5] = test system: IGROV-1; assay: Induction of apoptosis in human IGROV1 cells assessed as cleaved caspase3 containing cells at 0.5 uM by antibody-based FACS analysis (reference value: 3.9 %); format: functional
[6] = test system: PC-3; assay: Antitumor activity against human PC3 cells xenografted in SCID mouse assessed as primary tumor occurrence at 55 mg/kg, ip administered 5 consecutive days in a week for two cycles measured after 2 cycles relative to control; format: functional; conditions: route intraperitoneal
Outline: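 PC3 xenografts were grown in SCID mice (10^6 cells per inoculum), 14 mice (28 tumors) per group, dosed ip from about 100 mm3. The test agent was given in 5% Tween 80; paclitaxel was given in Cremophor diluted in saline, with a vehicle of 1:1 ethanol/Cremophor diluted 1:3 in saline. Volume and %ΔT/ΔC were derived from caliper readings twice weekly. Occurrence of primary tumors and of axillary and bone metastases was scored (n = 7). Two-tailed t test.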

[7] = test system: BXPC-3; assay: Induction of apoptosis in human BxPC3 cells assessed as total apoptotic death at 5 uM using annexin V/7-AAD by FACS analysis (reference value: 18 %); format: functional
Outline: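 Cells plated 24 h before treatment, then exposed 24 h to 0.5, 5, 15 or 50 μM compound (final DMSO 0.5%); vehicle controls included. Cells scraped and stained with annexin V-FITC and 7-AAD for 15 min on ice in the dark. Flow cytometry with 488 nm excitation, 10,000 gated cells. Early apoptosis was annexin V+/7-AAD−, late was annexin V+/7-AAD+.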

[8] = test system: PC-3; assay: Cell cycle arrest in human PC3 cells assessed as accumulation at G2 phase at 0.5 uM after 24 hrs using propidium iodide staining by FACS analysis (reference value: 12 %); format: functional
[9] = test system: PC-3; assay: Cell cycle arrest in human PC3 cells assessed as accumulation at >G2/M phase at 15 uM after 24 hrs using propidium iodide staining by FACS analysis (reference value: 6 %); format: functional
[10] = test system: PC-3; assay: Cell cycle arrest in human PC3 cells assessed as accumulation at S phase at 5 uM after 24 hrs using propidium iodide staining by FACS analysis (reference value: 42 %); format: functional
[11] = test system: IGROV-1; assay: Cell cycle arrest in human IGROV1 cells assessed as accumulation at sub G1 phase at 50 uM after 24 hrs using propidium iodide staining by FACS analysis (reference value: 4 %); format: functional
[12] = test system: BXPC-3; assay: Induction of apoptosis in human BxPC3 cells assessed as cleaved caspase3 containing cells at 0.5 uM by antibody-based FACS analysis (reference value: 8.2 %); format: functional
[13] = test system: IGROV-1; assay: Cell cycle arrest in human IGROV1 cells assessed as accumulation at S phase at 5 uM after 24 hrs using propidium iodide staining by FACS analysis (reference value: 29 %); format: functional
[14] = test system: IGROV-1; assay: Induction of apoptosis in human IGROV1 cells assessed as late apoptosis at 50 uM using annexin V/7-AAD by FACS analysis (reference value: 5 %); format: functional
[15] = test system: BXPC-3; assay: Induction of apoptosis in human BxPC3 cells assessed as late apoptosis at 0.5 uM using annexin V/7-AAD by FACS analysis (reference value: 9 %); format: functional
[16] = test system: OVCAR-5; assay: Antitumor activity against human OVCAR5 cells xenografted in SCID mouse assessed as tumor growth inhibition at 55 mg/kg, ip administered 5 consecutive days in a week for two cycles measured after 2 cycles relative to control; format: functional; conditions: OVCAR-5, ip, route intraperitoneal, read-out: TGI
Outline: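 SCID mice carried OVCAR5 xenografts (10^6 cells per inoculum), 16 mice (32 tumors) per group, with ip dosing in 5% Tween 80 from a tumor volume of about 100 mm3. Caliper volume was measured twice weekly and %ΔT/ΔC derived. At termination, primary tumors were weighed and secondary metastases were scored at axillary and bone sites (n = 7−8). Two-tailed t test.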

[17] = test system: PC-3; assay: Cell cycle arrest in human PC3 cells assessed as accumulation at sub G1 phase at 50 uM after 24 hrs using propidium iodide staining by FACS analysis (reference value: 4 %); format: functional
[18] = test system: BXPC-3; assay: Cell cycle arrest in human BxPC3 cells assessed as accumulation at >G2/M phase at 5 uM after 24 hrs using propidium iodide staining by FACS analysis (reference value: 6 %); format: functional; outline: as §1
[19] = test system: IGROV-1; assay: Cell cycle arrest in human IGROV1 cells assessed as accumulation at >G2/M phase at 50 uM after 24 hrs using propidium iodide staining by FACS analysis (reference value: 21 %); format: functional; outline: as §1
[20] = test system: BXPC-3; assay: Cell cycle arrest in human BxPC3 cells assessed as accumulation at S phase at 15 uM after 24 hrs using propidium iodide staining by FACS analysis (reference value: 33 %); format: functional; outline: as §1
[21] = test system: IGROV-1; assay: Induction of apoptosis in human IGROV1 cells assessed as healthy cells at 5 uM using annexin V/7-AAD by FACS analysis (reference value: 86 %); format: functional
[22] = test system: BXPC-3; assay: Cell cycle arrest in human BxPC3 cells assessed as accumulation at sub G1 phase at 15 uM after 24 hrs using propidium iodide staining by FACS analysis (reference value: 9 %); format: functional; outline: as §1
[23] = test system: PC-3; assay: Cell cycle arrest in human PC3 cells assessed as accumulation at G1 phase at 0.5 uM after 24 hrs using propidium iodide staining by FACS analysis (reference value: 36 %); format: functional
[24] = test system: MCF7; assay: Growth inhibition of human MCF7 cells after 48 hrs by SRB assay; format: functional; conditions: MCF7, 48 h; outline: as §2
[25] = read-out: LC50 (the source's name)

`CN1CCN(CCCc2ccc(C(c3ccccc3)C34CC5CC(CC(C5)C3)C4)cc2)CC1` (stereo not drawn) showed an Activity [1] of 31%, an Activity [2] of 25% and a GI50 [3] of 3.5 µM. For the same compound, the TGI [3] was 6.35 µM, the CC50 [3, 25] was 0.0092 µM and the Activity [4] was “Non-toxic”. The Activity [5] was 4.2%, the Activity [6] was 100% and the Activity [7] was 21%. The Activity [8] was 15%, the Activity [9] was 7% and the Activity [10] was 36%. The Activity [11] was 18%, the Activity [12] was 4% and the Activity [13] was 27%. It also gave an Activity [14] of 25%, an Activity [15] of 7% and an inhibition in vivo at 55 mg/kg [16] of 44.5%. For the same compound, the Activity [17] was 12%, the Activity [18] was 5% and the Activity [19] was 15%. The Activity [20] was 27%, the Activity [21] was 83% and the Activity [22] was 24%. It also gave an Activity [23] of 34%, a GI50 [24] of 3.2 µM and a TGI [24] of 6.1 µM. It also gave a CC50 [24, 25] of 0.009 µM.
